Values joined by “and” are separate entries in the source; they are usually repeats but may differ in a detail not shown here. Equal entries are not always repeated. Non-standard residues stand in square brackets, D forms with d. Residues, ends and D or L forms follow the SMILES beside them.
Test system: Fibroblast
Test: Multiplex assay against human fibroblast
Format: toxicity, cell-based
Procedure, shortened: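 Live cells were stained at seeding with Hoechst33342, BioTracker Green Microtubule Cytoskeleton Dye, MitoTracker Red and Annexin V Alexa Fluor 680, then imaged on a CQ1 microscope at 37°C and 5% CO2 after compound addition. CellPathfinder machine-learning gating split cells into Hoechst high-intensity objects or normal cells. Normal cells were split into healthy, pyknosed or fragmented nuclei, and pyknosed cells into mitotic or apoptotic. Tubulin, mitochondrial-mass and membrane-permeability phenotypes are per cents of healthy-nucleus cells.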

[1] = 12 h, 1 µM, compound concentration 1 uM
[2] = 12 h, 10 µM, compound concentration 10 uM
[3] = 24 h, 1 µM, compound concentration 1 uM
[4] = 24 h, 10 µM, compound concentration 10 uM
[5] = 48 h, 1 µM, compound concentration 1 uM
[6] = 48 h, 10 µM, compound concentration 10 uM

CC(C)C[C@@H]1NC(=O)[C@@H](C(C)C)NC(=O)[C@@H]2CCCN2C(=O)[C@@H](CC(=O)O)NC(=O)[C@@H](Cc2c[nH]c3ccccc23)NC1=O [BQ-123] (cyclo(L[dW][dD]P[dV]))
Population Apoptotic (%) [1]: 57% and 21% | Population Fragmented Nuclei (%) [1]: 18% and 22% | Population Healthy Nuclei (%) [1]: 68% and 58% | Population Hoechst High Intensity Objects (%) [1]: 0% and 3% | Population Membrane Permeable-Phenotype (%) [1]: 1% and 5% | Population Mitochondria Different-Phenotype (%) [1]: 11% and 2% | Population Mitotic Cells (%) [1]: 42% and 78% | Population Normal (%) [1]: 100% and 96% | Population Pyknosed Nuclei (%) [1]: 13% and 18% | Population Tubulin-Different-Phenotype (%) [1]: 31% | Total Cell Count [1]: 105 and 157 | Population Apoptotic (%) [2]: 48% and 33% | Population Fragmented Nuclei (%) [2]: 15% and 30% | Population Healthy Nuclei (%) [2]: 65% and 48% | Population Hoechst High Intensity Objects (%) [2]: 2% | Population Membrane Permeable-Phenotype (%) [2]: 0% and 4% | Population Mitochondria Different-Phenotype (%) [2]: 9% and 3% | Population Mitotic Cells (%) [2]: 52% and 66% | Population Normal (%) [2]: 97% | Population Pyknosed Nuclei (%) [2]: 18% and 20% | Population Tubulin-Different-Phenotype (%) [2]: 33% and 46% | Total Cell Count [2]: 136 and 134 | Population Apoptotic (%) [3]: 53% and 24% | Population Fragmented Nuclei (%) [3]: 19% and 23% | Population Healthy Nuclei (%) [3]: 66% and 57% | Population Hoechst High Intensity Objects (%) [3]: 1% and 6% | Population Membrane Permeable-Phenotype (%) [3]: 0% and 3% | Population Mitochondria Different-Phenotype (%) [3]: 5% and 3% | Population Mitotic Cells (%) [3]: 46% and 75% | Population Normal (%) [3]: 98% and 93% | Population Pyknosed Nuclei (%) [3]: 14% and 18% | Population Tubulin-Different-Phenotype (%) [3]: 24% and 25% | Total Cell Count [3]: 107 and 166 | Population Apoptotic (%) [4]: 50% and 29% | Population Fragmented Nuclei (%) [4]: 19% and 27% | Population Healthy Nuclei (%) [4]: 64% and 50% | Population Hoechst High Intensity Objects (%) [4]: 8% and 0% | Population Membrane Permeable-Phenotype (%) [4]: 1% and 11% | Population Mitochondria Different-Phenotype (%) [4]: 5% and 3% | Population Mitotic Cells (%) [4]: 50% and 70% | Population Normal (%) [4]: 91% and 99% | Population Pyknosed Nuclei (%) [4]: 15% and 22% | Population Tubulin-Different-Phenotype (%) [4]: 32% and 50% | Total Cell Count [4]: 123 | Population Apoptotic (%) [5]: 50% and 52% | Population Fragmented Nuclei (%) [5]: 18% and 28% | Population Healthy Nuclei (%) [5]: 70% and 56% | Population Hoechst High Intensity Objects (%) [5]: 3% and 4% | Population Membrane Permeable-Phenotype (%) [5]: 0% and 2% | Population Mitochondria Different-Phenotype (%) [5]: 12% and 4% | Population Mitotic Cells (%) [5]: 50% and 48% | Population Normal (%) [5]: 96% and 95% | Population Pyknosed Nuclei (%) [5]: 11% and 15% | Population Tubulin-Different-Phenotype (%) [5]: 25% and 39% | Total Cell Count [5]: 109 and 172 | Population Apoptotic (%) [6]: 70% and 46% | Population Fragmented Nuclei (%) [6]: 26% and 45% | Population Healthy Nuclei (%) [6]: 59% and 42% | Population Hoechst High Intensity Objects (%) [6]: 5% and 6% | Population Membrane Permeable-Phenotype (%) [6]: 1% and 9% | Population Mitochondria Different-Phenotype (%) [6]: 5% and 3% | Population Mitotic Cells (%) [6]: 29% and 53% | Population Normal (%) [6]: 94% and 93% | Population Pyknosed Nuclei (%) [6]: 13% and 12% | Population Tubulin-Different-Phenotype (%) [6]: 38% and 51% | Total Cell Count [6]: 129 and 130

COc1ccccc1N1CCN(C[C@@H](C(=O)NC(C)(C)C)c2ccccc2)CC1.Cl.Cl
Population Apoptotic (%) [1]: 43% and 40% | Population Fragmented Nuclei (%) [1]: 12% and 25% | Population Healthy Nuclei (%) [1]: 70% and 43% | Population Hoechst High Intensity Objects (%) [1]: 2% and 5% | Population Membrane Permeable-Phenotype (%) [1]: 0% | Population Mitochondria Different-Phenotype (%) [1]: 8% and 4% | Population Mitotic Cells (%) [1]: 56% and 60% | Population Normal (%) [1]: 97% and 94% | Population Pyknosed Nuclei (%) [1]: 16% and 30% | Population Tubulin-Different-Phenotype (%) [1]: 37% and 43% | Total Cell Count [1]: 141 and 155 | Population Apoptotic (%) [2]: 50% and 48% | Population Fragmented Nuclei (%) [2]: 20% and 32% | Population Healthy Nuclei (%) [2]: 59% and 42% | Population Hoechst High Intensity Objects (%) [2]: 5% | Population Membrane Permeable-Phenotype (%) [2]: 1% and 6% | Population Mitochondria Different-Phenotype (%) [2]: 20% and 12% | Population Mitotic Cells (%) [2]: 50% and 51% | Population Normal (%) [2]: 94% | Population Pyknosed Nuclei (%) [2]: 20% and 24% | Population Tubulin-Different-Phenotype (%) [2]: 66% and 70% | Total Cell Count [2]: 134 and 116 | Population Apoptotic (%) [3]: 50% | Population Fragmented Nuclei (%) [3]: 12% and 24% | Population Healthy Nuclei (%) [3]: 73% and 55% | Population Hoechst High Intensity Objects (%) [3]: 2% and 3% | Population Membrane Permeable-Phenotype (%) [3]: 0% and 8% | Population Mitotic Cells (%) [3]: 50% | Population Normal (%) [3]: 97% and 96% | Population Pyknosed Nuclei (%) [3]: 14% and 19% | Population Tubulin-Different-Phenotype (%) [3]: 32% and 50% | Total Cell Count [3]: 143 and 151 | Population Apoptotic (%) [4]: 83% and 40% | Population Fragmented Nuclei (%) [4]: 19% and 39% | Population Healthy Nuclei (%) [4]: 65% and 41% | Population Hoechst High Intensity Objects (%) [4]: 8% and 3% | Population Membrane Permeable-Phenotype (%) [4]: 0% and 8% | Population Normal (%) [4]: 91% and 96% | Population Pyknosed Nuclei (%) [4]: 14% and 19% | Population Tubulin-Different-Phenotype (%) [4]: 63% and 76% | Total Cell Count [4]: 132 and 116 | Population Apoptotic (%) [5]: 84% and 60% | Population Fragmented Nuclei (%) [5]: 18% and 31% | Population Healthy Nuclei (%) [5]: 71% and 52% | Population Hoechst High Intensity Objects (%) [5]: 5% | Population Membrane Permeable-Phenotype (%) [5]: 1% and 5% | Population Mitochondria Different-Phenotype (%) [5]: 12% and 5% | Population Mitotic Cells (%) [5]: 15% and 40% | Population Normal (%) [5]: 94% | Population Pyknosed Nuclei (%) [5]: 10% and 15% | Population Tubulin-Different-Phenotype (%) [5]: 34% and 56% | Total Cell Count [5]: 138 and 171 | Population Apoptotic (%) [6]: 84% and 44% | Population Fragmented Nuclei (%) [6]: 18% and 50% | Population Healthy Nuclei (%) [6]: 63% and 41% | Population Membrane Permeable-Phenotype (%) [6]: 0% and 8% | Population Normal (%) [6]: 85% and 96% | Population Pyknosed Nuclei (%) [6]: 18% and 7% | Population Tubulin-Different-Phenotype (%) [6]: 65% and 67% | Total Cell Count [6]: 122

CCOc1ccccc1C(=O)NCC1(N2CCN(CC)CC2)CCCCC1
Population Apoptotic (%) [1]: 8% and 22.22% | Population Healthy Nuclei (%) [1]: 51.46% and 68.29% | Population Hoechst High Intensity Objects (%) [1]: 0% | Population Membrane Permeable-Phenotype (%) [1]: 3.41% and 2.98% | Population Mitochondria Different-Phenotype (%) [1]: 3.41% and 11.31% | Population Mitotic Cells (%) [1]: 92% and 77.78% | Population Normal (%) [1]: 100% | Population Pyknosed Nuclei (%) [1]: 29.24% and 25.61% | Population Tubulin-Different-Phenotype (%) [1]: 10.23% and 23.81% | Total Cell Count [1]: 171 and 246 | Population Apoptotic (%) [2]: 12.35% and 12.82% | Population Fragmented Nuclei (%) [2]: 13.04% and 5.43% | Population Healthy Nuclei (%) [2]: 42.93% and 73.37% | Population Hoechst High Intensity Objects (%) [2]: 0% | Population Membrane Permeable-Phenotype (%) [2]: 5.06% and 9.63% | Population Mitochondria Different-Phenotype (%) [2]: 41.77% and 25.19% | Population Mitotic Cells (%) [2]: 87.65% and 87.18% | Population Normal (%) [2]: 100% | Population Pyknosed Nuclei (%) [2]: 44.02% and 21.2% | Population Tubulin-Different-Phenotype (%) [2]: 65.82% and 80.74% | Total Cell Count [2]: 184 | Population Apoptotic (%) [3]: 15.79% and 31.25% | Population Fragmented Nuclei (%) [3]: 10.24% and 5.42% | Population Healthy Nuclei (%) [3]: 66.87% and 81.25% | Population Hoechst High Intensity Objects (%) [3]: 0% | Population Membrane Permeable-Phenotype (%) [3]: 1.8% and 4.1% | Population Mitochondria Different-Phenotype (%) [3]: 4.5% and 8.72% | Population Mitotic Cells (%) [3]: 84.21% and 68.75% | Population Normal (%) [3]: 100% | Population Pyknosed Nuclei (%) [3]: 22.89% and 13.33% | Population Tubulin-Different-Phenotype (%) [3]: 12.61% and 24.1% | Total Cell Count [3]: 166 and 240 | Population Apoptotic (%) [4]: 12.5% and 5.13% | Population Fragmented Nuclei (%) [4]: 13.66% and 11.26% | Population Healthy Nuclei (%) [4]: 62.93% and 71.17% | Population Hoechst High Intensity Objects (%) [4]: 0% | Population Membrane Permeable-Phenotype (%) [4]: 3.1% and 5.06% | Population Mitochondria Different-Phenotype (%) [4]: 45.74% and 22.78% | Population Mitotic Cells (%) [4]: 87.5% and 94.87% | Population Normal (%) [4]: 100% | Population Pyknosed Nuclei (%) [4]: 23.41% and 17.57% | Population Tubulin-Different-Phenotype (%) [4]: 68.22% and 84.81% | Total Cell Count [4]: 205 and 222 | Population Apoptotic (%) [5]: 21.43% and 23.08% | Population Fragmented Nuclei (%) [5]: 13.04% and 10.42% | Population Healthy Nuclei (%) [5]: 79.35% and 84.17% | Population Hoechst High Intensity Objects (%) [5]: 0% | Population Membrane Permeable-Phenotype (%) [5]: 0.68% and 0.5% | Population Mitotic Cells (%) [5]: 78.57% and 76.92% | Population Normal (%) [5]: 100% | Population Pyknosed Nuclei (%) [5]: 7.61% and 5.42% | Population Tubulin-Different-Phenotype (%) [5]: 8.9% and 21.29% | Total Cell Count [5]: 184 and 240 | Population Apoptotic (%) [6]: 15.79% and 45.16% | Population Fragmented Nuclei (%) [6]: 15.15% and 7.88% | Population Healthy Nuclei (%) [6]: 76.62% and 79.25% | Population Hoechst High Intensity Objects (%) [6]: 1.28% and 0% | Population Membrane Permeable-Phenotype (%) [6]: 3.39% and 4.71% | Population Mitochondria Different-Phenotype (%) [6]: 27.12% and 15.18% | Population Mitotic Cells (%) [6]: 84.21% and 54.84% | Population Normal (%) [6]: 98.72% and 100% | Population Pyknosed Nuclei (%) [6]: 8.23% and 12.86% | Population Tubulin-Different-Phenotype (%) [6]: 62.15% and 89.01% | Total Cell Count [6]: 234 and 241

From ChEMBL document CHEMBL5724801, “EUbOPEN Chemogenomics Library - Multiplex” (2024)
